The source made the active and inactive calls. The rule behind the calls is not given here.
Legend:
[1] = tested on: HepG2; assay: Induction of apoptosis in human HepG2 cells assessed as necrotic cells at IC50 concentrations measured after 72 hrs by Annexin V-FITC/Propidium iodide staining based FACS cytometry analysis; type: functional
In short: (§1)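 Seeding in 24-well plates was 5 × 10^4 B16–F10, 6 × 10^4 HT29 or 15 × 10^4 Hep G2 per well, followed by 24 h growth. Cells were treated in triplicate for 72 h at the respective IC50. Harvested cells went into HEPES binding buffer (pH 7.4, 140 mM NaCl, 2.5 mM CaCl2), with Annexin V-FITC added for 15 min at room temperature in the dark, then PI just before FACScan. About 10 × 10^3 cells were counted per sample. Results are mean ± SEM, relative to untreated control.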

[2] = tested on: HepG2; assay: Induction of apoptosis in human HepG2 cells assessed as total apoptosis at IC50 concentrations measured after 72 hrs by Annexin V-FITC/Propidium iodide staining based FACS cytometry analysis; type: functional; in short: as §1
[3] = tested on: HepG2; assay: Induction of mitochondrial membrane potential loss in human HepG2 cells assessed as fluorescence intensity at IC50 concentration measured after 72 hrs by rhodamine 123 staining based FACScan flow cytometry; type: functional, cell-based
In short: (§2)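 The medium was then renewed with dihydrorhodamine, which oxidizes to Rh123, for 1 h at 37 °C in 5% CO2. Cells were washed and resuspended in PBS, and fluorescence was read by FACScan (excitation 500, emission 536 nm). Three experiments, two replicates each, reported as mean ± SEM.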

[4] = tested on: HT-29; assay: Induction of apoptosis in human HT-29 cells assessed as necrotic cells at IC50 concentrations measured after 72 hrs by Annexin V-FITC/Propidium iodide staining based FACS cytometry analysis; type: functional; in short: as §1
[5] = tested on: B16-F10; assay: Cell cycle arrest in mouse B16-F10 cells assessed as decrease in cells accumulation in S phase at IC50 concentrations measured after 72 hrs by Propidium iodide staining based FACS cytometry analysis; type: functional; parameters: scale not given: the % may be the effect or the level left
In short: (§3)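 Cells were seeded in 24-well plates (5 × 10^4 B16–F10 or 6 × 10^4 HT29 per well) and grown 24 h in DMEM with 10% FCS and 2 mM glutamine at 37 °C, 5% CO2. They were then exposed 72 h at the cancer-line IC50, washed in PBS, trypsinized and taken up in TBS, then in Vindelov buffer (RNase, PI, pH 8). Cells were kept on ice and given extra PI before reading. About 10 × 10^3 cells were read per run by FACS at 488 nm. Three experiments, two replicates each, reported as mean ± SEM.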

[6] = tested on: B16-F10; assay: Induction of mitochondrial membrane potential loss in mouse B16-F10 cells assessed as fluorescence intensity at IC50 concentration measured after 72 hrs by rhodamine 123 staining based FACScan flow cytometry; type: functional, cell-based; in short: as §2
[7] = tested on: HT-29; assay: Cell cycle arrest in human HT-29 cells assessed as decrease in cells accumulation in S phase at IC50 concentrations measured after 72 hrs by Propidium iodide staining based FACS cytometry analysis; type: functional; parameters: scale not given: the % may be the effect or the level left; in short: as §3
[8] = tested on: B16-F10; assay: Induction of apoptosis in mouse B16-F10 cells assessed as necrotic cells at IC50 concentrations measured after 72 hrs by Annexin V-FITC/Propidium iodide staining based FACS cytometry analysis; type: functional; in short: as §1
[9] = tested on: HT-29; assay: Induction of apoptosis in human HT-29 cells assessed as total apoptosis at IC50 concentrations measured after 72 hrs by Annexin V-FITC/Propidium iodide staining based FACS cytometry analysis; type: functional; in short: as §1
[10] = tested on: B16-F10; assay: Induction of apoptosis in mouse B16-F10 cells assessed as total apoptosis at IC50 concentrations measured after 72 hrs by Annexin V-FITC/Propidium iodide staining based FACS cytometry analysis; type: functional; in short: as §1
[11] = tested on: HT-29; assay: Induction of mitochondrial membrane potential loss in human HT-29 cells assessed as fluorescence intensity at IC50 concentration measured after 72 hrs by rhodamine 123 staining based FACScan flow cytometry; type: functional, cell-based; in short: as §2
[12] = tested on: HT-29; assay: Cell cycle arrest in human HT-29 cells assessed as increase in cells accumulation in G0/G1 phase at IC50 concentrations measured after 72 hrs by Propidium iodide staining based FACS cytometry analysis; type: functional; in short: as §3
[13] = tested on: B16-F10; assay: Cell cycle arrest in mouse B16-F10 cells assessed as increase in cells accumulation in G0/G1 phase at IC50 concentrations measured after 72 hrs by Propidium iodide staining based FACS cytometry analysis; type: functional; in short: as §3

Row | SMILES | Activity [1] | Activity [2] | Activity [3] | Activity [4] | Activity [5] | Activity [6] | Activity [7] | Activity [8] | Activity [9] | Activity [10] | Activity [11] | Activity [12] | Activity [13]
1 | CC1(C)CC[C@]2(C(=O)NCCCNC(=O)/C=C/c3ccc(O)cc3)CC[C@]3(C)C(=CC[C@@H]4[C@@]5(C)C[C@@H](O)[C@H](O)C(C)(C)[C@@H]5CC[C@]43C)[C@@H]2C1 | 5% | 76% | Active | 5% | 10% | inactive | 10% | 5% | 40% | 40% | inactive |  | 
2 | CC1(C)CC[C@]2(C(=O)NCCCNC(=O)Cc3cc(=O)oc4cc(O)ccc34)CC[C@]3(C)C(=CC[C@@H]4[C@@]5(C)C[C@@H](O)[C@H](O)C(C)(C)[C@@H]5CC[C@]43C)[C@@H]2C1 | 5% | 40% | Active | 5% | 10% | inactive | 10% | 5% |  | 85% | inactive |  | 
3 | CC1(C)CC[C@]2(C(=O)NCCCNC(=O)c3cc4ccccc4oc3=O)CC[C@]3(C)C(=CC[C@@H]4[C@@]5(C)C[C@@H](O)[C@H](O)C(C)(C)[C@@H]5CC[C@]43C)[C@@H]2C1 | 5% |  | Active | 5% | 10% | inactive | 10% | 5% |  |  | inactive | inactive | inactive
4 | CC1(C)CC[C@]2(C(=O)O)CC[C@]3(C)C(=CC[C@@H]4[C@@]5(C)C[C@@H](OC(=O)c6cc7ccccc7oc6=O)[C@H](OC(=O)c6cc7ccccc7oc6=O)C(C)(C)[C@@H]5CC[C@]43C)[C@@H]2C1 | 5% | 40% | Active | 5% | 10% | inactive | 10% | 5% | 58% |  | inactive |  | 

Source: ChEMBL document CHEMBL4834438, “Synthesis and Biological Activity of Triterpene-Coumarin Conjugates” (J Nat Prod, 2021)
